Test results from article PMC6161044 (ACS Central Science, 2018).
Where “and” joins values, the source holds several entries; their conditions need not be identical. Equal values may be shown once. Ends that are not written are not given here. Peptide text beside a SMILES is read from it. * marks the point of attachment. αGalNAc = CC(=O)N[C@@H]1[C@@H](O)[C@@H](O)[C@@H](CO)O[C@@H]1*

What was measured:
[1] = target: GalNAc-T4 Lectin Mutant (D459H) (Homo sapiens, UniProt Q8N4A0, D459H); assay: Transferase assay and kinetics, lectin mutant; type: biochemical; conditions: for UDP-GalNAc Hydrolysis %: Sephadex G10 chromatography (Figure S8)
Outline: (§1)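 Enzyme construct residues 36–578, wild-type or site-directed mutants. Reaction: 75 mM Na cacodylate pH 6.5, 1 mM 2-mercaptoethanol, 10 mM MnCl2, 0.25 mM UDP-[3H]GalNAc, 0.004–1.4 mM (glyco)peptide and 0.02–0.2 μM enzyme, at 37 °C for 10–180 min (≤30% donor used). EDTA quench, Dowex, then Sephadex G10 to separate transfer from hydrolysis. Rates hydrolysis-corrected, 2–5 repeats; Km, Vmax and Ki from Michaelis–Menten ± substrate-inhibition fits.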

GalNAc-T4 [2] = target: T1, GalNAc-T4 (Homo sapiens, UniProt Q8N4A0); assay: Surface plasmon resonance binding to GalNAc-T4; conditions: wild-type
Outline: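 SPR binding of glycopeptide substrate to wild-type enzyme, run with excess UDP and MnCl2 present; Kd obtained by fitting the binding data.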

[3] = target: GalNAc-T4 Catalytic/LFL Mutant (T283S-Q285A-D464A) (Homo sapiens, UniProt Q8N4A0, D464A/Q285A/T283S); assay: Transferase assay and kinetics, catalytic/LFL mutant; type: biochemical
Outline: as §1

[4] = target: GalNAc-T4 Lectin Flexible Loop (LFL) deletion/mutant (P463DNNP467 to GGG) (Homo sapiens, UniProt Q8N4A0, DEL463-464/N465G/N466G/P467G); assay: Transferase assay and kinetics, LFL mutant; type: biochemical; conditions: for UDP-GalNAc Hydrolysis %: LFL deletion/mutant, Sephadex G10 chromatography (Figure S8)
Outline: as §1

GalNAc-T4 [5] = target: T1, GalNAc-T4; assay: STD-NMR epitope mapping with GalNAc-T4; type: binding; conditions: ~877 μM glycopeptide, 13.5 μM GalNAc-T4, 75 μM UDP, 75 μM MnCl2, 298 K
[6] = target: catalytic domain mutant of GalNAc-T4 (T283S-Q285A) (Homo sapiens, UniProt Q8N4A0, Q285A/T283S); assay: Surface plasmon resonance binding to GalNAc-T4 catalytic mutant; conditions: T283S/Q285A catalytic mutant (Figure S11)
[7] = target: GalNAc-T4 Catalytic Mutant (T283S-Q285A) (Homo sapiens, UniProt Q8N4A0, Q285A/T283S); assay: Transferase assay and kinetics, catalytic mutant; type: biochemical
GalNAc-T4 wild-type [8] = target: T2, GalNAc-T4 wild-type (Homo sapiens, UniProt Q8N4A0); assay: Transferase assay and kinetics, wild-type GalNAc-T4; type: biochemical; conditions: for Activity relative to glycopeptides 4 and 5 (fold higher): from Figure 1a
Outline: as §1

GalNAc-T4 wild-type [9] = target: T2, GalNAc-T4 wild-type; conditions: cited from earlier work
GalNAc-T4 [10] = target: T1, GalNAc-T4; conditions: in presence of GalNAc-T4, UDP, MnCl2; cited from earlier work
GalNAc-T4 [11] = target: T1, GalNAc-T4; conditions: wild-type GalNAc-T4, excess UDP and MnCl2; saturation not achieved; cited from earlier work
[12] = target: GalNAc-T4 catalytic mutant (T283S, Q285A), residues 36-578 (human, UniProt Q8N4A0 36-578, T283S | Q285A); assay: SPR
[13] = target: GalNAc-T4 (polypeptide GalNAc-transferase 4), wild type, residues 36-578 (human, UniProt Q8N4A0 36-578); assay: SPR

CC(=O)N[C@H]1[C@@H](O[C@H](C)[C@H](NC(=O)CNC(=O)[C@H](C)NC(=O)CNC(=O)[C@H](C)NC(=O)CNC(=O)[C@H](C)NC(=O)CNC(=O)[C@@H](NC(=O)[C@H](C)NC(=O)CN)[C@@H](C)O[C@H]2O[C@H](CO)[C@H](O)[C@H](O)[C@H]2NC(C)=O)C(=O)N[C@H](C(=O)N2CCC[C@H]2C(=O)NCC(=O)N2CCC[C@H]2C(=O)NCC(N)=O)[C@@H](C)O)O[C@H](CO)[C@H](O)[C@@H]1O [compound 6] (H-GAT(αGalNAc)GAGAGAGT(αGalNAc)TPGPG-NH2; N-terminus and C-terminus assumed)
Km increase relative to wt GalNAc-T4 [1]: ~20 fold | Vmax decrease relative to wt GalNAc-T4 [1]: ~5 fold | UDP-GalNAc Hydrolysis % [1]: ~20% | Kd (SPR) relative to Km (fold higher) (GalNAc-T4 [2]): ~2 fold | Km relative to catalytic mutant (fold lower) [3]: ~4 fold | Apparent Vmax relative to wt GalNAc-T4 (fold higher) ([4]; LFL mutant): ~2 fold | STD-NMR response, H2 proton of the GalNAc at Thr11 (GalNAc-T4 [5]; catalytic domain bound neighboring GalNAc): 50% | STD-NMR response, H2 proton of the GalNAc at Thr3 (GalNAc-T4 [5]; remote lectin bound GalNAc): 90% | Kd by SPR relative to wt transferase (fold higher) [6]: ~6 fold | Catalytic efficiency Vmax/Km as fraction of wt [7]: about 1/2 | Initial Vmax relative to wt transferase (fold higher) [7]: ~2 fold | Km relative to wt (fold higher) [7]: ~4 fold and ~3 fold | Catalytic efficiency (Vmax/Km) relative to peptide 3 (fold higher) (GalNAc-T4 wild-type [8]): ~1.5 fold | Catalytic efficiency (Vmax/Km) relative to peptide 4 (fold higher) (GalNAc-T4 wild-type [8]): ~150 fold | Km relative to peptide 3 (fold lower) (GalNAc-T4 wild-type [8]): ~1.3 fold | Activity relative to glycopeptides 4 and 5 (fold higher) (GalNAc-T4 wild-type [8]): ~10 fold

AGAGT*TPGPGAGAT*GA [compound 5]
Apparent activity and Vmax as fraction of the values for the catalytic and LFL mutants [3]: 1/4 | UDP-GalNAc Hydrolysis % [4]: ~50% | Reduction in catalytic efficiency compared to wt GalNAc-T4 ([4]; LFL mutant): ~50% | Catalytic activity (Vmax) as fraction of wt GalNAc-T4 activity [7]: 1/3 | Km relative to wt (fold higher) [7]: ~2 fold

AGAGTTPGPGAGAT*GA [compound 2]
Glycosylation by GalNAc-T4 (in words) (GalNAc-T4 wild-type [9]): imperceptibly glycosylated | UDP-GalNAc Hydrolysis % [4]: ~90%

GAGAGAGT*TPGPG [compound 4]
Catalytic efficiency relative to wt transferase (fold higher) [1]: ~2 fold | Vmax relative to wt transferase (fold higher) [1]: ~2 fold | Apparent activity and Vmax as fraction of the values for the catalytic and LFL mutants [3]: 1/4 | UDP-GalNAc Hydrolysis % [4]: ~50% | Reduction in catalytic efficiency compared to wt GalNAc-T4 ([4]; LFL mutant): ~50% | Catalytic activity (Vmax) as fraction of wt GalNAc-T4 activity [7]: 1/3 | Km relative to wt (fold higher) [7]: ~2 fold

GAGAGAGTTPGPG [compound 1]
Glycosylation by GalNAc-T4 (in words) (GalNAc-T4 wild-type [9]): imperceptibly glycosylated | STD-NMR enhancements (in words) (GalNAc-T4 [10]): No significant STD enhancements | UDP-GalNAc Hydrolysis % [4]: ~90%

GAT*GAGAGAGTTPGPG [compound 3]
Km increase relative to wt GalNAc-T4 [1]: ~20 fold | UDP-GalNAc Hydrolysis % [1]: ~70% | Km relative to wt (fold higher) [3]: ~2 fold | Kd by SPR (in words) (GalNAc-T4 [11]): in the mM range | Km relative to wt (fold higher) [7]: ~2 fold | Catalytic efficiency (Vmax/Km) relative to peptide 4 (fold higher) (GalNAc-T4 wild-type [8]): ~100 fold | Km relative to peptide 4 (fold lower) (GalNAc-T4 wild-type [8]): ~12 fold | Vmax relative to peptide 4 (fold higher) (GalNAc-T4 wild-type [8]): ~8 fold | Activity relative to glycopeptides 4 and 5 (fold higher) (GalNAc-T4 wild-type [8]): ~10 fold

GATGAGAGAGTTPGPG (not fully specified (residues 3, 11); printed as GAT*GAGAGAGT*TPGPG) [diglycopeptide 6, GAT*GAGAGAGT*TPGPG]
fold change of Kd against the wt transferase [12]: ~6 fold | Kd [13]: 70 ± 15 µM
